Reference: publication PMC6930011 (Journal of the American Chemical Society, 2019)
Where no end group is shown, it is not given here.

What was measured:
PTHR1 = format: cell-based; conditions: HEK293 cells stably expressing HA-tagged PTHR1
hPTHR1 = experiment: Washout assay of cAMP signaling duration; format: cell-based, human; conditions: excess PTHR1 antagonist (D)Trp^12,Tyr^34-bPTH(7-34) during washout; 1 nM agonist
Method in brief: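 HEK293 cells stably expressing hPTHR1, with β-arrestin at endogenous levels, were stimulated with 1 nM agonist for a defined period. Agonist was then washed off and cAMP monitored during the ligand-off phase, with excess antagonist present after washout and, in some runs, BA1 added as well. Output was area under curve, normalized to PTH(1-34)-NH2 at 1 nM. Data were mean ± s.e.m. from n = 3–4 independent experiments, compared by one-way ANOVA.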

human PTHR1 = experiment: cAMP production, GloSensor assay in HEK-293 cells stably expressing human PTHR1; format: cell-based; conditions: relative to PTH(1-34)-NH2; Figure S2

Row | Substance | co-IP of the PTHR1 and endogenous β-arrestin (PTHR1) | effect of antagonist after washout on duration and extent of cAMP production (hPTHR1) | potency in stimulating cAMP production, fold less potent than PTH(1-34)-NH2 (human PTHR1)
1 | PTH(1-34)-NH2 | effectively induced co-IP | only a modest drop | –
2 | Trp^1-PTHrP(1-36)-NH2 (WVSEHQLLHDKGKSIQDLRRRFFLHHLIAEIHTAEI-NH2; UniProt P12272 37-72, looked up, variant A1W) | – | – | ~ 5 fold
3 | Tyr^1-PTH(1-34)-NH2 (YVSEIQLMHNLGKHLNSMERVEWLRKKLQDVHNF-NH2; UniProt P01270 32-65, looked up, variant S1Y) | – | – | ~ 5 fold
